High-throughput results (PubChem)
SUMO Mot1 rescue = inhibitors of SUMOylation pathway: yeast Mot1-301 growth rescue; S. cerevisiae Mot1-301 growth rescue, ATP luminescence, 38.5C; percent above DMSO median, 100 means doubled; growth rescue, % at 18.8 µM; 320,000 compounds, 1% hits;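 active means every valid replicate shows activation above 250% relative to neutral control wells; inactive means the rest, any valid replicate at or below 250%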;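 further: OY570 slx delta 5 strain wells were the positive control but not used for scaling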
NALP1 inh = NALP1 inhibition; S. cerevisiae NALP1/ASC/caspase-1 growth, X-gal OD620, 72 h; inhibition, % at 10 µM; 280,000 compounds, 0.61% hits; in the data active means inhibition mostly above about 24%, no sharp cut-off; inactive means mostly below about 32%
IMP-1 inhibitor = blocks Pseudomonas aeruginosa IMP-1 metallo-beta-lactamase. inhibition, % at 5.6 µM. purified IMP-1, nitrocefin hydrolysis, epi-absorbance fluorescence. 290,000 compounds, 0.45% hits. AID 1556;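 active means inhibition above the mean plus 3 SD of all compounds in the same screening run, cut at about 4.5% in these data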;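 further: 0% = IMP-1 with DMSO and 100% = DMSO wells lacking enzyme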
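assay system = purified recombinant IMP-1 metallo-beta-lactamase enzyme | schedule = 15 min preincubation plus 25 min reaction at 25 °C | signal = Epi-absorbance fluorescence, 480 nm excitation, 530 nm emission | read-out basis = percent inhibition from optical density relative to buffer-blank wells | controls = IMP-1 with DMSO as 0%, enzyme-free DMSO as 100%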
VIM-2 inh = blocks Pseudomonas aeruginosa VIM-2 metallo-beta-lactamase | purified VIM-2, nitrocefin hydrolysis, epi-absorbance fluorescence | inhibition, % at 5.6 µM | 290,000 compounds, 0.89% hits;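 active means inhibition above the mean of all tested compounds plus 3 SD, cutoff set per screening run, cut at about 7.5% in these data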;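 further: red hydrolysis product quenches plate fluorescence so inhibitors raise well fluorescence; 0% = enzyme with DMSO and 100% = DMSO without enzyme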
SUMO HTRF inh = SUMOylation inhibition; P63279; HTRF SUMOylation assay, SAE1/SAE2 + UBC9, in vitro; inhibition, % at 35 µM; 290,000 compounds, 0.36% hits; in the data active means inhibition above about 50%, passing the limit was not always enough
Target sequence (P63279 whole entry, looked up): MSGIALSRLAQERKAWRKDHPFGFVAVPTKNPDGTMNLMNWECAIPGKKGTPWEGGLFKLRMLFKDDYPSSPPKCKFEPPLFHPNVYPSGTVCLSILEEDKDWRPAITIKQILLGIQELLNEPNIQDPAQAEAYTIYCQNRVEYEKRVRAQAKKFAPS
DNA FID counter = fluorescent intercalator displacement, NS3 helicase counter-screen | DNA fluorescent intercalator displacement, fluorescence | inhibition, % at 7.9 µM | 290,000 compounds, 0.17% hits | AID 1845; in the data active means inhibition above about 37%;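 further: 0% = vehicle and 100% = reference compound; higher means more ethidium bromide displaced from hairpin DNA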
Active calls of the source: *. A selection: hits, their analogues and other compounds. The true share with any hit is near 2.9%.

What do the screens show for `N=c1c2cn[nH]c2nc(SCC(=O)c2ccc(Br)cc2)n1-c1ccc(Br)cc1`?
SUMO Mot1 rescue: -8; NALP1 inh: 16; IMP-1 inhibitor: -3; VIM-2 inh: -3; SUMO HTRF inh: 54*; DNA FID counter: -3

How did C=CCc1ccc(OC)c(OC)c1 do in these assays?
SUMO Mot1 rescue: 864*; NALP1 inh: -13; IMP-1 inhibitor: 0; VIM-2 inh: -3; SUMO HTRF inh: 15; DNA FID counter: -3

Results for c1ccc(Cn2ncc3c(N4CCOCC4)ncnc32)cc1 ?
SUMO Mot1 rescue: -6; NALP1 inh: -88; IMP-1 inhibitor: -2; VIM-2 inh: -3; SUMO HTRF inh: 2; DNA FID counter: -5

How did c1ccc(-n2nnnc2Oc2ccc(-n3ccnc3)cc2)cc1 do in these assays?
SUMO Mot1 rescue: 688; NALP1 inh: 2; IMP-1 inhibitor: -4; VIM-2 inh: 11*; SUMO HTRF inh: -23; DNA FID counter: -10

What do the screens show for `Fc1ccc(-n2c(-c3ccc4c(c3)OCO4)n[nH]c2=S)cc1Cl`?
SUMO Mot1 rescue: 4; NALP1 inh: -4; IMP-1 inhibitor: -4; VIM-2 inh: 0; SUMO HTRF inh: 4; DNA FID counter: -4

How did CCN1CCCC1Cn1cnc2c([nH]c3cccc(Cl)c32)c1=O (stereo not drawn) do in these assays?
SUMO Mot1 rescue: -18; NALP1 inh: 16; IMP-1 inhibitor: 2; VIM-2 inh: 8.2*; SUMO HTRF inh: 18; DNA FID counter: 17

How did CCOc1ccc(S(=O)(=O)N2CCC(C(=O)NCCc3ccc(OC)c(OC)c3)CC2)cc1 do in these assays?
SUMO Mot1 rescue: 0; NALP1 inh: 15; IMP-1 inhibitor: -3; VIM-2 inh: -3; SUMO HTRF inh: 21; DNA FID counter: -42

How did CC(C)NC(=O)c1cccc2c1-c1ccccc1C2=O do in these assays?
SUMO Mot1 rescue: 61; NALP1 inh: 16; IMP-1 inhibitor: -4; VIM-2 inh: -1; SUMO HTRF inh: -2; DNA FID counter: -1

What do the screens show for `CCN1CCN(C(=O)Cn2nc(C)c3sc4ccccc4c3c2=O)CC1`?
SUMO Mot1 rescue: -8; NALP1 inh: 8; IMP-1 inhibitor: -1; VIM-2 inh: 9.3*; SUMO HTRF inh: 7; DNA FID counter: 0

Results for CCOCCCn1c(-c2ccc(Cl)cc2)n[nH]c1=S ?
SUMO Mot1 rescue: 36; NALP1 inh: 1; IMP-1 inhibitor: -2; VIM-2 inh: 6; SUMO HTRF inh: 7; DNA FID counter: -7

What do the screens show for `NNC(=S)NCc1ccc2c(c1)OCO2`?
SUMO Mot1 rescue: -11; NALP1 inh: 105*; IMP-1 inhibitor: -4; VIM-2 inh: -1; SUMO HTRF inh: 11; DNA FID counter: -3

What do the screens show for `COc1ccc2c(C)c(C(=O)NCC(C)O)oc2c1OC` (stereo not drawn)?
SUMO Mot1 rescue: 6; NALP1 inh: 18; IMP-1 inhibitor: -3; VIM-2 inh: -4; SUMO HTRF inh: 59*; DNA FID counter: -4

What do the screens show for `CC(C)(C)[C@H](N)C(=O)N[C@H]1CCC2C3CC=C4C[C@@H](O)CC[C@]4(C)C3CC[C@@]21C` (stereo partly drawn)?
SUMO Mot1 rescue: -2

How did Cc1ccc(C(=O)CSC2=C(C#N)C(c3ccco3)C3=C(CC(C)(C)CC3=O)N2)cc1 (stereo not drawn) do in these assays?
SUMO Mot1 rescue: 6; NALP1 inh: 11; IMP-1 inhibitor: 5.5*; VIM-2 inh: 2; SUMO HTRF inh: -17; DNA FID counter: -8

What do the screens show for `O=C(O)Cc1ccc(NC(=O)C2CC=CCC2C(=O)O)cc1` (stereo not drawn)?
SUMO Mot1 rescue: 625*; NALP1 inh: 7; IMP-1 inhibitor: -4; VIM-2 inh: -4; SUMO HTRF inh: 1; DNA FID counter: -1

How did CCCCn1c(NCc2ccccc2NS(=O)(=O)c2ccc(C)cc2)nc2ccccc21 do in these assays?
SUMO Mot1 rescue: 5; NALP1 inh: 16; IMP-1 inhibitor: -1; VIM-2 inh: 0; SUMO HTRF inh: -2; DNA FID counter: -2

How did CC[N+](CC)(CC)CCOc1ccc(/C=C/c2ccccc2)cc1 do in these assays?
SUMO Mot1 rescue: 18

How did O=C(CNC(=O)c1ccccc1F)OC(C(=O)Nc1cc(C(F)(F)F)ccc1Cl)c1ccccc1 (stereo not drawn) do in these assays?
SUMO Mot1 rescue: -11; NALP1 inh: 41*; IMP-1 inhibitor: -2; VIM-2 inh: 0; SUMO HTRF inh: -37; DNA FID counter: -1

How did CSCC[C@H](NC(=O)[C@@H]1Cc2c([nH]c3ccccc23)C2c3ccccc3C(=O)N21)C(=O)NCC1CCCO1 (stereo partly drawn) do in these assays?
SUMO Mot1 rescue: 793*; NALP1 inh: 10; IMP-1 inhibitor: -1; VIM-2 inh: -1; SUMO HTRF inh: 7; DNA FID counter: -23

How did CCOC(=O)c1c(C)[nH]c(C(=O)COC(=O)c2cnccn2)c1C do in these assays?
SUMO Mot1 rescue: 0

How did NC(N)=N/N=C/c1ccc(OCc2ccccc2Cl)cc1 do in these assays?
SUMO Mot1 rescue: -11; NALP1 inh: 28*; IMP-1 inhibitor: -3; VIM-2 inh: 0; SUMO HTRF inh: -7; DNA FID counter: 28

What do the screens show for `Cc1ccc(S(=O)(=O)N2CCOCC2)cc1C(=O)N1CCN(S(=O)(=O)c2cccs2)CC1`?
SUMO Mot1 rescue: 133; IMP-1 inhibitor: 0; VIM-2 inh: 4; SUMO HTRF inh: -23; DNA FID counter: -18

How did CN1CCN(C(=O)CN(Cc2ccc(Cl)cc2)S(C)(=O)=O)CC1 do in these assays?
SUMO Mot1 rescue: 16; NALP1 inh: 9; IMP-1 inhibitor: 0; VIM-2 inh: -3; SUMO HTRF inh: 4; DNA FID counter: 0

What do the screens show for `COc1ccc2c(c1O)-c1ccccc1CCN(C)C2`?
SUMO Mot1 rescue: -4; NALP1 inh: -8; IMP-1 inhibitor: -2; VIM-2 inh: -3; SUMO HTRF inh: 3; DNA FID counter: 1

Results for CN(C)/C=C1\SC(=S)N(N2C(=O)C3C4C=CC(C4)C3C2=O)C1=O (stereo not drawn) ?
SUMO Mot1 rescue: 4; NALP1 inh: 8; IMP-1 inhibitor: -3; VIM-2 inh: 12*; SUMO HTRF inh: 8; DNA FID counter: 0

Results for CC(C)C(=O)NCC(c1ccc2c(c1)OCO2)N1CCOCC1 (stereo not drawn) ?
SUMO Mot1 rescue: -15; NALP1 inh: -5; IMP-1 inhibitor: -2; VIM-2 inh: 3; SUMO HTRF inh: 14; DNA FID counter: -5

What do the screens show for `NC(=O)c1ccccc1N/C=C/C(=O)c1ccc(Cl)cc1Cl`?
NALP1 inh: 9; IMP-1 inhibitor: -3; VIM-2 inh: 8.0*; SUMO HTRF inh: 26; DNA FID counter: -2

How did COc1cccc(NC(=O)Cn2nnc(C(=O)NCc3ccc4c(c3)OCO4)c2N)c1 do in these assays?
SUMO Mot1 rescue: 16; NALP1 inh: 19; IMP-1 inhibitor: 3; VIM-2 inh: 3; SUMO HTRF inh: 10; DNA FID counter: -19

Results for CC(C)n1cc(-c2ccc(Cl)cc2)cc(C#N)c1=O ?
SUMO Mot1 rescue: -20; NALP1 inh: 31*; IMP-1 inhibitor: -1; VIM-2 inh: -2; SUMO HTRF inh: -19; DNA FID counter: -7

Results for Cc1ccc(C(=O)N/C(=C/c2ccco2)C(=O)NCCCn2ccnc2)cc1 ?
SUMO Mot1 rescue: 5; NALP1 inh: 20; IMP-1 inhibitor: 0; VIM-2 inh: -1; SUMO HTRF inh: -6; DNA FID counter: 7
